Here are results for 8 compounds from ChEMBL document CHEMBL1126152, “Fluoronaphthyridines as antibacterial agents. 4. Synthesis and structure-activity relationships of 5-substituted-6-fluoro-7-(cycloalkylamino)-1,4-dihydro-4-oxo-1,8- naphthyridine-3-carboxylic acids” (J Med Chem, 1992).

In brackets after ≈: the same amount, converted by molar mass.

The test system of data set [1] is Escherichia coli. Nature of the data set: In vitro for antibacterial activity against Escherichia coli. In kind it is functional. Summed up:
(§1)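 MIC by serial 2-fold broth dilution in nutrient broth with an inoculum of 10^6 CFU/mL. Compound range was 0.0005–250 μg/mL. Plates were incubated 18 h at 37 °C. MIC was taken as the lowest concentration preventing visible growth.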

For the next data set, the system named is Bacteroides fragilis. Nature of the data set: In vitro for antibacterial activity against […]. It counts as functional. Summed up: as §1
The subject of data set [2] is Pseudomonas aeruginosa. Nature of the data set: In vitro for antibacterial activity against Pseudomonas aeruginosa. In kind it is functional. Summed up: as §1
A further data set has as its system Serratia marcescens. As to the kind of experiment: In vitro for antibacterial activity against Serratia marcescens. It counts as functional. Summed up:
as §1

A further data set has as its system Morganella morganii. Nature of the data set: In vitro for antibacterial activity against Morganella morganii. It counts as functional. Summed up: as §1
Data set [3] deals with Streptococcus pneumoniae. Nature of the data set: Antibacterial activity against Streptococcus pneumoniae. It counts as functional.
The test system of a further data set is Enterococcus faecalis. Nature of the data set: In vitro for antibacterial activity against Enterococcus faecalis. In kind it is functional. Summed up:
as §1

The next data set deals with Enterobacter cloacae. As to the kind of experiment: In vitro for antibacterial activity against Enterobacter cloacae. In kind it is functional.
Data set [4] deals with Staphylococcus aureus. As to the kind of experiment: Antibacterial activity against Staphylococcus aureus. It counts as functional.
The next data set deals with Klebsiella pneumoniae. As to the kind of experiment: In vitro for antibacterial activity against Klebsiella pneumoniae. In kind it is functional. Summed up: as §1
A further data set has as its system Proteus mirabilis. As to the kind of experiment: In vitro for antibacterial activity against Proteus mirabilis. In kind it is functional. Summed up: as §1
Data set [5] deals with Escherichia coli. As to the kind of experiment: Compound was tested for […] against Escherichia coli A 15119 after oral administration of drug in mice. It counts as functional. The following applies: read-out: PD50. Summed up: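 Mouse protection test against systemic infection. Compound was dissolved in sterile water and given orally to female OF1-strain Swiss mice weighing 18–25 g, with five mice per group.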

In data set [6] the test system is Pseudomonas aeruginosa. Nature of the data set: animal or person. In kind it is functional. As to conditions: in Mus musculus, po, read-out: PD50.
For data set [7], the system named is Staphylococcus aureus. As to the kind of experiment: animal or person. In kind it is functional. The following applies: in Mus musculus, po, read-out: PD50.
The nature of data set [8]: Solubility was measured at PH - 7.2 buffer.
A short description of data set [9]: Lethal dose was determined in OF1-strain female Swiss mice after intra venous administration of the drug. The following applies: mouse, in vivo, iv.
In data set [10] the test system is Streptococcus pneumoniae. As to the kind of experiment: animal or person. It counts as functional. As to conditions: in Mus musculus, po, read-out: PD50.
Data set [11] can be described thus: Lethal dose was determined in OF1-strain female Swiss mice after oral administration of the drug. The following applies: mouse, in vivo.
Data set [12] is described as follows: Partition coefficient (logD). The following applies: octanol/water.

As a reminder, the MIC is the smallest concentration in the dilution series that meets the test's criterion for growth inhibition. Read a low MIC as a more susceptible organism. The term solubility denotes the concentration that dissolves in the medium under given conditions. One may read the LD50 as the dose at which mortality reaches 50%. The low end stands for greater toxicity, the high end for lower toxicity. One may read the logD as lipophilicity at a set pH, counting ionised and neutral species. Read a high logD as a more lipophilic compound.

In the case of `Cc1c(F)c(N2CCNCC2)nc2c1c(=O)c(C(=O)O)cn2C(C)(C)C`, the MIC in the data set on Escherichia coli [1] was 0.06 µg/mL (≈ 0.166 µM); with Bacteroides fragilis it was more than 32 µg/mL; in the data set on Pseudomonas aeruginosa [2], 4 µg/mL (≈ 11 µM); in the data set with Serratia marcescens, 0.25 µg/mL (≈ 0.69 µM); with Morganella morganii, 0.25 µg/mL (≈ 0.69 µM); against Streptococcus pneumoniae [3], 1 µg/mL (≈ 2.76 µM). The MIC with Enterococcus faecalis turned out to be 2 µg/mL (≈ 5.52 µM); in the data set with Enterobacter cloacae, 0.25 µg/mL (≈ 0.69 µM); against Staphylococcus aureus [4], 0.03 µg/mL (≈ 0.0828 µM); in the data set on Klebsiella pneumoniae it was 0.06 µg/mL (≈ 0.166 µM); against Proteus mirabilis, 0.5 µg/mL (≈ 1.38 µM).
On to `N[C@H]1CCN(c2nc3c(c(-c4ccccc4)c2F)c(=O)c(C(=O)O)cn3C2CC2)C1`, for which the MIC against Escherichia coli [1] was determined as 1 µg/mL (≈ 2.45 µM); against Bacteroides fragilis it was 125 µg/mL (≈ 306 µM); with Pseudomonas aeruginosa [2], 32 µg/mL (≈ 78.3 µM); with Serratia marcescens, 16 µg/mL (≈ 39.2 µM); in the data set with Morganella morganii, 8 µg/mL (≈ 19.6 µM); against Streptococcus pneumoniae [3], 8 µg/mL (≈ 19.6 µM). For the same compound, the MIC with Enterococcus faecalis worked out at 64 µg/mL (≈ 157 µM); in the data set with Enterobacter cloacae it was 2 µg/mL (≈ 4.9 µM); against Staphylococcus aureus [4] it was 2 µg/mL (≈ 4.9 µM); with Klebsiella pneumoniae, 2 µg/mL (≈ 4.9 µM); against Proteus mirabilis it was 16 µg/mL (≈ 39.2 µM).
For the compound `O=C(O)c1cn(-c2ccc(F)cc2F)c2nc(N3CCNCC3)c(F)cc2c1=O`, the MIC against Escherichia coli [1] amounted to 0.016 µg/mL (≈ 0.0396 µM); in the data set with Bacteroides fragilis, 2 µg/mL (≈ 4.95 µM); in the data set with Pseudomonas aeruginosa [2], 0.5 µg/mL (≈ 1.24 µM); against Serratia marcescens, 0.13 µg/mL (≈ 0.322 µM); in the data set with Morganella morganii, 0.13 µg/mL (≈ 0.322 µM); in the data set on Streptococcus pneumoniae [3] it was 0.5 µg/mL (≈ 1.24 µM). For the same compound, the MIC is 1 µg/mL (≈ 2.47 µM) in the data set on Enterococcus faecalis; 0.03 µg/mL (≈ 0.0742 µM) in the data set with Enterobacter cloacae; 0.03 µg/mL (≈ 0.0742 µM) against Staphylococcus aureus [4]; 0.03 µg/mL (≈ 0.0742 µM) against Klebsiella pneumoniae; 0.06 µg/mL (≈ 0.148 µM) in the data set with Proteus mirabilis.
As for `N[C@H]1CCN(c2nc3c(cc2F)c(=O)c(C(=O)O)cn3C2CC2)C1`, the MIC amounted to 0.002 µg/mL (≈ 0.00602 µM) against Escherichia coli [1]; 2 µg/mL (≈ 6.02 µM) in the data set with Bacteroides fragilis; 0.25 µg/mL (≈ 0.752 µM) with Pseudomonas aeruginosa [2]; 0.016 µg/mL (≈ 0.0481 µM) in the data set on Serratia marcescens; 0.004 µg/mL (≈ 0.012 µM) in the data set with Morganella morganii; 0.25 µg/mL (≈ 0.752 µM) against Streptococcus pneumoniae [3]. For the same compound, the MIC with Enterococcus faecalis came out at 0.25 µg/mL (≈ 0.752 µM); in the data set with Enterobacter cloacae, 0.016 µg/mL (≈ 0.0481 µM); in the data set with Staphylococcus aureus [4] it was 0.016 µg/mL (≈ 0.0481 µM); in the data set on Klebsiella pneumoniae it was 0.004 µg/mL (≈ 0.012 µM); with Proteus mirabilis, 0.03 µg/mL (≈ 0.0903 µM).
Consider `Cc1c(F)c(N2CC3CC2CN3)nc2c1c(=O)c(C(=O)O)cn2C1CC1` (stereo not given), for which the ED50 in the data set on Escherichia coli [5] came to 0.9 mg/kg; with Pseudomonas aeruginosa [6], 2.7 mg/kg; with Staphylococcus aureus [7] it was 5.4 mg/kg; in the data set with Streptococcus pneumoniae [10], 43 mg/kg. Further, the MIC in the data set with Escherichia coli [1] was determined as 0.002 µg/mL (≈ 0.00558 µM); in the data set with Bacteroides fragilis it was 1 µg/mL (≈ 2.79 µM); in the data set with Pseudomonas aeruginosa [2] it was 0.25 µg/mL (≈ 0.698 µM); with Serratia marcescens, 0.03 µg/mL (≈ 0.0837 µM); against Morganella morganii, 0.016 µg/mL (≈ 0.0446 µM); against Streptococcus pneumoniae [3], 0.13 µg/mL (≈ 0.363 µM). The minimal inhibitory concentration (MIC) in the data set on Enterococcus faecalis was determined as 0.13 µg/mL (≈ 0.363 µM); in the data set with Enterobacter cloacae it was 0.002 µg/mL (≈ 0.00558 µM); with Staphylococcus aureus [4], 0.002 µg/mL (≈ 0.00558 µM); with Klebsiella pneumoniae, 0.002 µg/mL (≈ 0.00558 µM); with Proteus mirabilis it was 0.016 µg/mL (≈ 0.0446 µM). This compound also showed a solubility in data set [8] of 20 µg/mL (≈ 55.8 µM). Moreover, the LD50 in [9] came out at 131 mg/kg; in data set [11], 1750 mg/kg. Also, the logD in data set [12] is 0.48.
Turning to `O=C(O)c1cn(C2CC2)c2nc(N3CC4CC3CN4)c(F)cc2c1=O` (stereo not given), the MIC with Escherichia coli [1] was 0.06 µg/mL (≈ 0.174 µM); against Pseudomonas aeruginosa [2] it was 0.25 µg/mL (≈ 0.726 µM); against Serratia marcescens it was 0.25 µg/mL (≈ 0.726 µM); against Morganella morganii, 0.06 µg/mL (≈ 0.174 µM); in the data set with Enterococcus faecalis it was 1 µg/mL (≈ 2.9 µM); in the data set on Enterobacter cloacae, 0.03 µg/mL (≈ 0.0871 µM). The figures for the MIC against Staphylococcus aureus [4], against Klebsiella pneumoniae and in the data set with Proteus mirabilis were 0.13 µg/mL (≈ 0.378 µM), 0.06 µg/mL (≈ 0.174 µM) and 0.06 µg/mL (≈ 0.174 µM), respectively. In [8], the concentration in solution (solubility) came to 90 µg/mL (≈ 261 µM).
For the compound `Cc1c(F)c(N2CCNCC2)nc2c1c(=O)c(C(=O)O)cn2-c1ccc(F)cc1F`, the MIC against Escherichia coli [1] came to 0.016 µg/mL (≈ 0.0382 µM); in the data set on Bacteroides fragilis it was 4 µg/mL (≈ 9.56 µM); in the data set with Pseudomonas aeruginosa [2], 1 µg/mL (≈ 2.39 µM); with Serratia marcescens, 0.25 µg/mL (≈ 0.598 µM); against Morganella morganii it was 0.13 µg/mL (≈ 0.311 µM); in the data set with Streptococcus pneumoniae [3], 0.25 µg/mL (≈ 0.598 µM). The minimal inhibitory concentration (MIC) in the data set on Enterococcus faecalis was found to be 1 µg/mL (≈ 2.39 µM); against Enterobacter cloacae, 0.03 µg/mL (≈ 0.0717 µM); against Staphylococcus aureus [4] it was 0.016 µg/mL (≈ 0.0382 µM); in the data set on Klebsiella pneumoniae, 0.03 µg/mL (≈ 0.0717 µM); against Proteus mirabilis it was 0.25 µg/mL (≈ 0.598 µM).
`CC(C)(C)n1cc(C(=O)O)c(=O)c2cc(F)c(N3CC[C@H](N)C3)nc21`: the MIC in the data set on Escherichia coli [1] stood at 0.02 µg/mL (≈ 0.0574 µM); against Bacteroides fragilis, 1 µg/mL (≈ 2.87 µM); against Pseudomonas aeruginosa [2], 0.25 µg/mL (≈ 0.718 µM); in the data set on Serratia marcescens it was 0.25 µg/mL (≈ 0.718 µM); with Morganella morganii it was 0.13 µg/mL (≈ 0.373 µM); against Streptococcus pneumoniae [3] it was 0.008 µg/mL (≈ 0.023 µM). Also, the MIC in the data set with Enterococcus faecalis was 0.06 µg/mL (≈ 0.172 µM); in the data set on Enterobacter cloacae it was 0.03 µg/mL (≈ 0.0861 µM); against Staphylococcus aureus [4] it was 0.004 µg/mL (≈ 0.0115 µM); in the data set on Klebsiella pneumoniae, 0.03 µg/mL (≈ 0.0861 µM); in the data set on Proteus mirabilis, 0.13 µg/mL (≈ 0.373 µM).
